Results from ChEMBL document CHEMBL2417380, “Synthesis, pharmacological assessment, and molecular modeling of 6-chloro-pyridonepezils: new dual AChE inhibitors as potential drugs for the treatment of Alzheimer's disease” (Eur J Med Chem, 2013).

Experiments:
Cholinesterase [1] = biological target: T1, Cholinesterase (Homo sapiens, UniProt P06276); experiment: Inhibition of human plasma BuChE using butyrylthiocholine as substrate by Ellman's method
Procedure, shortened: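 Ellman spectrophotometric assay with BuChE from human serum in 100 mM phosphate buffer, pH 8.0, at 30 °C. Butyrylthiocholine (0.4 mM) was the substrate and DTNB 0.2 mM. Absorbance change at 412 nm gave IC50 as the concentration giving 50% inhibition. Values are mean ± s.e.m. of at least three experiments run in quadruplicate.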

Homo sapiens = species: Homo sapiens; experiment: Selectivity index, ratio of IC50 for human plasma BuChE to IC50 for purified human erythrocyte AChE
Procedure, shortened: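 Index computed as hBuChE IC50 divided by hAChE IC50. Both IC50s come from the Ellman assay in 100 mM phosphate buffer, pH 8.0, at 30 °C, read at 412 nm with DTNB 0.2 mM. AChE was purified from human erythrocytes with acetylthiocholine substrate; BuChE came from human serum with butyrylthiocholine substrate, each substrate at 0.4 mM.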

Acetylcholinesterase = Acetylcholinesterase (Homo sapiens, UniProt P22303); experiment: Inhibition of purified human erythrocyte AChE using […] as substrate by Ellman's method
Chain of Acetylcholinesterase (P22303 whole entry): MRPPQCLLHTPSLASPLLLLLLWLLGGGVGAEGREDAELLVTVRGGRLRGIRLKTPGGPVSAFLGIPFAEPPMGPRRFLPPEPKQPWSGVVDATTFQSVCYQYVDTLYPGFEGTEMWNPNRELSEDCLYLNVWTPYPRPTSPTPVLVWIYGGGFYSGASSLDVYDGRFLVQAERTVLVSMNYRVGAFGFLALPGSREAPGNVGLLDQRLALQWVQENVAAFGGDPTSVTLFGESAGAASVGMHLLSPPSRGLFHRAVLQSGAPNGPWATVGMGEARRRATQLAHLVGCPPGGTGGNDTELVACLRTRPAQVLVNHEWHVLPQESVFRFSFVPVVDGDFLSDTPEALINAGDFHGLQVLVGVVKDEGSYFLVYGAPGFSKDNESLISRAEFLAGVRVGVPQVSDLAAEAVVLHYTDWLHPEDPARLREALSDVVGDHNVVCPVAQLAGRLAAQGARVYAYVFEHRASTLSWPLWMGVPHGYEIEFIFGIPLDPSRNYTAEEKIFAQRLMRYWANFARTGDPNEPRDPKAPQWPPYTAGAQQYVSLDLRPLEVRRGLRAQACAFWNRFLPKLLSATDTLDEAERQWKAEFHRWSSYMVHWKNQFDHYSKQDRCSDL

[2] = Permeability of the compound at 1 mg/ml after 4 hrs by PAMPA; format: ADME; conditions: read-out: permeability
Procedure, shortened: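 PAMPA-BBB: donor filter impregnated with porcine brain lipid in dodecane (20 mg/mL). Compound dissolved in PBS (pH 7.4)/ethanol (7:3) and filtered before loading into the donor wells. The acceptor wells held PBS/ethanol (7:3). Incubated undisturbed 4 h at 25 °C. Acceptor concentration measured by UV at five wavelengths, in four wells, over at least three independent runs; mean (SD).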

Cholinesterase [3] = biological target: T1, Cholinesterase; experiment: Ratio of donepezil IC50 to compound IC50 for human plasma BuChE

T1 sequence (P06276 whole entry): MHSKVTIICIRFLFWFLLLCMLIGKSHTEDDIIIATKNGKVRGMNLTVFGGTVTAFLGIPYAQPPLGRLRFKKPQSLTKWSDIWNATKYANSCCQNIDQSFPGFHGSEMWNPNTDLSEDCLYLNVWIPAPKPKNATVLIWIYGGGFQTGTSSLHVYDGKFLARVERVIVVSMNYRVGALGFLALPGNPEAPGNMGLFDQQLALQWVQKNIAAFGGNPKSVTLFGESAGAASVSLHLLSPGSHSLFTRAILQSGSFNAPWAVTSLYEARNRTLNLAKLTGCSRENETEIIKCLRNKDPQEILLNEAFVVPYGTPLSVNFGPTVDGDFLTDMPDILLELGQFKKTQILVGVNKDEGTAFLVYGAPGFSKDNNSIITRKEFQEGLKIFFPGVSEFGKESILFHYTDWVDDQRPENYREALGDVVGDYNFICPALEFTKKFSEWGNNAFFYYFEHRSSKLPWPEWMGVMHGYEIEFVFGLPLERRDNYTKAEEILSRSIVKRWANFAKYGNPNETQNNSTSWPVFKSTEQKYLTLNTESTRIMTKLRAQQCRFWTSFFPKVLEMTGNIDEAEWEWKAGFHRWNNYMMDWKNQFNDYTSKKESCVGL

## N#Cc1cc(C#N)c(NCCCC2CCN(Cc3ccccc3)CC2)nc1Cl
Cholinesterase [1]
  IC50: 8.39 µM
Homo sapiens
  Ratio IC50: 155
Acetylcholinesterase
  IC50: 0.054 µM
[2]
  Papp at 4 h, 1 mg/ml: 59.8 nm/s

## N#Cc1c(Cl)nc(NCCC2CCN(Cc3ccccc3)CC2)c(C#N)c1-c1ccccc1
Cholinesterase [1]
  IC50: > 10 µM
Acetylcholinesterase
  IC50: 4.4 µM

## N#Cc1cc(C#N)c(NC2CCN(Cc3ccccc3)CC2)nc1Cl
Cholinesterase [1]
  IC50: > 10 µM
Acetylcholinesterase
  IC50: 5.35 µM
[2]
  Papp at 4 h, 1 mg/ml: 73.9 nm/s

## N#Cc1c(Cl)nc(NCCCC2CCN(Cc3ccccc3)CC2)c(C#N)c1-c1ccccc1
Cholinesterase [1]
  IC50: 9.41 µM
Homo sapiens
  Ratio IC50: 2.43
Acetylcholinesterase
  IC50: 3.86 µM
[2]
  Papp at 4 h, 1 mg/ml: 101 nm/s

## N#Cc1c(Cl)nc(NCCCCC2CCN(Cc3ccccc3)CC2)c(C#N)c1-c1ccccc1
Cholinesterase [1]
  IC50: 5.62 µM
Homo sapiens
  Ratio IC50: 181
Acetylcholinesterase
  IC50: 0.031 µM
[2]
  Papp at 4 h, 1 mg/ml: 103 nm/s

## N#Cc1c(Cl)nc(NC2CCN(Cc3ccccc3)CC2)c(C#N)c1-c1ccccc1
Cholinesterase [1]
  IC50: > 10 µM
Acetylcholinesterase
  IC50: 9.43 µM

## N#Cc1cc(C#N)c(NCCCCC2CCN(Cc3ccccc3)CC2)nc1Cl
Cholinesterase [1]
  IC50: 8.13 µM
Homo sapiens
  Ratio IC50: 625
Acetylcholinesterase
  IC50: 0.013 µM
[2]
  Papp at 4 h, 1 mg/ml: 69.9 nm/s

## N#Cc1c(NCCC2CCN(Cc3ccccc3)CC2)nc(NCCC2CCN(Cc3ccccc3)CC2)c(C#N)c1-c1ccccc1
Cholinesterase [1]
  IC50: > 10 µM
Acetylcholinesterase
  IC50: 9.77 µM

## N#Cc1cc(C#N)c(NCCC2CCN(Cc3ccccc3)CC2)nc1Cl
Cholinesterase [1]
  IC50: 0.47 µM
Homo sapiens
  Ratio IC50: 1.52
Acetylcholinesterase
  IC50: 0.31 µM
[2]
  Papp at 4 h, 1 mg/ml: 85.2 nm/s
Cholinesterase [3]
  Ratio IC50: 5

## N#Cc1cc(C#N)c(NC2CCN(Cc3ccccc3)CC2)nc1NC1CCN(Cc2ccccc2)CC1
Cholinesterase [1]
  IC50: > 10 µM
Acetylcholinesterase
  IC50: 7.3 µM
[2]
  Papp at 4 h, 1 mg/ml: 50 nm/s
